From ChEMBL document CHEMBL3045046, “Synthesis, herbicidal activities, and 3D-QSAR of 2-cyanoacrylates containing aromatic methylamine moieties” (J Agric Food Chem, 2008)

Legend:
Assay type in all cases: functional
Brassica napus [1] = assay: Herbicidal activity against Brassica napus (oilseed rape) assessed as inhibition of herb growth at 1.5 kg/ha during preemergence treatment protocol; conditions: pre-emergence, read-out: GI
Digitaria sanguinalis [2] = assay: Herbicidal activity against hairy Digitaria sanguinalis (hairy crabgrass) assessed as inhibition of herb growth at 1.5 kg/ha during preemergence treatment protocol; conditions: pre-emergence, read-out: GI
Amaranthus retroflexus [3] = assay: Herbicidal activity against Amaranthus retroflexus assessed as inhibition of herb growth at 1.5 kg/ha during postemergence treatment protocol; conditions: post-emergence, read-out: GI
Medicago sativa [4] = assay: Herbicidal activity against Medicago sativa (alfalfa) assessed as inhibition of herb growth at 1.5 kg/ha during preemergence treatment protocol; conditions: pre-emergence, read-out: GI
Medicago sativa [5] = assay: Herbicidal activity against Medicago sativa (alfalfa) assessed as inhibition of herb growth at 1.5 kg/ha during postemergence treatment protocol; conditions: post-emergence, read-out: GI
Brassica napus [6] = assay: Herbicidal activity against Brassica napus (oilseed rape) assessed as inhibition of herb growth at 1.5 kg/ha during postemergence treatment protocol; conditions: post-emergence, read-out: GI
Digitaria sanguinalis [7] = assay: Herbicidal activity against hairy Digitaria sanguinalis (hairy crabgrass) assessed as inhibition of herb growth at 1.5 kg/ha during postemergence treatment protocol; conditions: post-emergence, read-out: GI
Spinacia oleracea = assay: Inhibition of photosynthetic electron transport in Spinacia oleracea (spinach)isolated chloroplasts assessed as inhibition of Hill reaction
Method in brief: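 Chloroplasts from fresh spinach leaves, homogenised in ice-cold pH 7.8 buffer (0.4 M sucrose, 10 mM NaCl, 50 mM Tris-HCl), spun 3 min 120g then 5 min 1000g at 4 °C. Reaction buffer 350 mM NaCl, 10 mM Tris-HCl pH 7.8 with DCPIP; 2 min light (360 µmol m^-2 s^-1), DCPIP reduction at 620 nm. Compounds 0.01 mg/L–0.3 mg/mL in […]/water, ≥triplicate; IC50 by log-linear regression.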

Amaranthus retroflexus [8] = assay: Herbicidal activity against Amaranthus retroflexus assessed as inhibition of herb growth at 1.5 kg/ha during preemergence treatment protocol; conditions: pre-emergence, read-out: GI
[9] = Spinacia oleracea, read-out: pIC50 (converted)

| SMILES | inhibition of growth at 1500 g/ha (Brassica napus [1]) | inhibition of growth at 1500 g/ha (Digitaria sanguinalis [2]) | inhibition of growth at 1500 g/ha (Amaranthus retroflexus [3]) | inhibition of growth at 1500 g/ha (Medicago sativa [4]) | inhibition of growth at 1500 g/ha (Medicago sativa [5]) | inhibition of growth at 1500 g/ha (Brassica napus [6]) | inhibition of growth at 1500 g/ha (Digitaria sanguinalis [7]) | IC50 (Spinacia oleracea) | IC50 (Spinacia oleracea; [9]) | inhibition of growth at 1500 g/ha (Amaranthus retroflexus [8]) |
| --- | --- | --- | --- | --- | --- | --- | --- | --- | --- | --- |
| CCOCCOC(=O)/C(C#N)=C(\NCc1cnc(OCC(F)(F)F)s1)SC | 65.4% | 8.9% | 98.7% | 1.7% | 60.9% | 100% | 47.2% | 0.055 ppm | 55 nM | 43.2% |
| CCOCCOC(=O)/C(C#N)=C(\NCc1ccc(N(C)C)nc1)SC | 37.4% | 28.7% | 80.9% | 0% | 51.6% | 100% | 45.6% | 0.292 ppm | 295 nM | 13.5% |
| CCOCCOC(=O)/C(C#N)=C(\NCc1ccc(Cl)nn1)C(C)C | 59.5% | 10.9% | 91.6% | 4.5% | 31.4% | 100% | 48% | 4.3 ppm | 4270 nM | 27% |
| CCOCCOC(=O)/C(C#N)=C(\NCc1cnc(OCC(F)(F)F)s1)C(C)C | 71.9% | 34.6% | 100% | 0% | 53.3% | 100% | 95.2% | 0.074 ppm | 74.1 nM | 51% |
| CCOCCOC(=O)/C(C#N)=C(\NCc1ccc(N(C)C)nc1)C(C)C | 29.3% | 52.5% | 100% | 27.9% | 58.3% | 100% | 88% | 0.086 ppm | 85.1 nM | 75.7% |
| CCOCCOC(=O)/C(C#N)=C(\NCc1ccc(OCC)nn1)SC | 0% | 0% | 32.9% | 0% | 24.2% | 64.6% | 0.8% | 12.29 ppm | 9120 nM | 56.8% |
| CCCOc1ncc(CN/C(SC)=C(/C#N)C(=O)OCCOCC)s1 | 0% | 0% | 100% | 17.6% | 57.3% | 100% | 49.6% | 0.05 ppm | 50.1 nM | 27% |
| CCOCCOC(=O)/C(C#N)=C(\NCC1CCOC1)C(C)C (stereo not given) | 0% | 0% | 37.8% | 2.3% | 41.3% | 88.2% | 57.6% | 41.4 ppm | 41700 nM | 12.6% |
| CCOCCOC(=O)/C(C#N)=C(/CC)NCc1cnc(OC)nc1 | 51.5% | 36% | 20.7% | 29.4% | 26% | 63.7% | 2.2% |  |  | 34.6% |
| CCOCCOC(=O)/C(C#N)=C(\NCC1CCCO1)SC (stereo not given) | 0% | 35.7% | 37.8% | 21.8% | 23.4% | 47.5% | 0% | 27.92 ppm | 20900 nM | 9.5% |
| CCOCCOC(=O)/C(C#N)=C(\NCc1ccc(N2CCOCC2)nn1)SC | 10.9% | 6.9% | 24% | 10.1% | 32.8% | 18.1% | 2.4% |  |  | 13.5% |
| CCOCCOC(=O)/C(C#N)=C(\NCc1ccc(Cl)nc1)SC | 68.9% | 18.6% | 100% | 1.5% | 41.3% | 100% | 89.9% | 0.167 ppm | 166 nM | 13.7% |
| CCOCCOC(=O)/C(C#N)=C(\NCc1ccc(N2CCOCC2)nn1)C(C)C | 49.8% | 22.8% | 19.1% | 2.6% | 15.2% | 85.4% | 13.6% |  |  | 5.4% |
| CCOCCOC(=O)/C(C#N)=C(\NCc1ccc(Cl)cc1)SC | 24.9% | 24.8% | 100% | 0% | 12.9% | 100% | 31.2% | 0.026 ppm | 25.7 nM | 59.4% |
| CCOCCOC(=O)/C(C#N)=C(\NCc1cnc(OC(C)C)s1)C(C)C | 51.4% | 6.9% | 100% | 1.7% | 43.4% | 100% | 60.8% | 0.076 ppm | 75.9 nM | 100% |
| CCOCCOC(=O)/C(C#N)=C(\NCc1cnc(OC(C)C)s1)SC | 26% | 14.8% | 100% | 4.5% | 53.6% | 100% | 54.4% | 0.07 ppm | 70.8 nM | 40.5% |
| CCOCCOC(=O)/C(C#N)=C(\NCc1cnc(OC)nc1)C(C)C | 0% | 46.2% | 3.4% | 57.1% | 74% | 19.4% | 52.2% |  |  | 22.2% |
| CCOCCOC(=O)/C(C#N)=C(\NCc1ccc(OCC)nn1)C(C)C | 44.9% | 26.7% | 70.2% | 0% | 50.7% | 100% | 57.6% |  |  | 54% |
